# According to ChEMBL document CHEMBL1142361, “Phenylglycine and phenylalanine derivatives as potent and selective HDAC1 inhibitors (SHI-1)” (Bioorg Med Chem Lett, 2008):
# pIC50: −log10 of the molar value.
# Experiments:
# [1] = test system: HCT-116; assay: Antiproliferative activity against human HCT116 cells after 72 hrs; format: functional
# [2] = Log D at pH 7 by HPLC; format: physicochemical; conditions: buffer
# [3] = molecular target: Histone deacetylase 3 (Homo sapiens) (UniProt O15379); assay: Inhibition of HDAC3
# [4] = molecular target: Histone deacetylase 4 (Homo sapiens) (UniProt P56524); assay: Inhibition of HDAC4
# [5] = molecular target: Histone deacetylase 5 (Homo sapiens) (UniProt Q9UQL6); assay: Inhibition of HDAC5
# [6] = molecular target: T1, Protein deacetylase HDAC6 (Homo sapiens) (UniProt Q9UBN7); assay: Inhibition of HDAC6
# T1 sequence (whole entry): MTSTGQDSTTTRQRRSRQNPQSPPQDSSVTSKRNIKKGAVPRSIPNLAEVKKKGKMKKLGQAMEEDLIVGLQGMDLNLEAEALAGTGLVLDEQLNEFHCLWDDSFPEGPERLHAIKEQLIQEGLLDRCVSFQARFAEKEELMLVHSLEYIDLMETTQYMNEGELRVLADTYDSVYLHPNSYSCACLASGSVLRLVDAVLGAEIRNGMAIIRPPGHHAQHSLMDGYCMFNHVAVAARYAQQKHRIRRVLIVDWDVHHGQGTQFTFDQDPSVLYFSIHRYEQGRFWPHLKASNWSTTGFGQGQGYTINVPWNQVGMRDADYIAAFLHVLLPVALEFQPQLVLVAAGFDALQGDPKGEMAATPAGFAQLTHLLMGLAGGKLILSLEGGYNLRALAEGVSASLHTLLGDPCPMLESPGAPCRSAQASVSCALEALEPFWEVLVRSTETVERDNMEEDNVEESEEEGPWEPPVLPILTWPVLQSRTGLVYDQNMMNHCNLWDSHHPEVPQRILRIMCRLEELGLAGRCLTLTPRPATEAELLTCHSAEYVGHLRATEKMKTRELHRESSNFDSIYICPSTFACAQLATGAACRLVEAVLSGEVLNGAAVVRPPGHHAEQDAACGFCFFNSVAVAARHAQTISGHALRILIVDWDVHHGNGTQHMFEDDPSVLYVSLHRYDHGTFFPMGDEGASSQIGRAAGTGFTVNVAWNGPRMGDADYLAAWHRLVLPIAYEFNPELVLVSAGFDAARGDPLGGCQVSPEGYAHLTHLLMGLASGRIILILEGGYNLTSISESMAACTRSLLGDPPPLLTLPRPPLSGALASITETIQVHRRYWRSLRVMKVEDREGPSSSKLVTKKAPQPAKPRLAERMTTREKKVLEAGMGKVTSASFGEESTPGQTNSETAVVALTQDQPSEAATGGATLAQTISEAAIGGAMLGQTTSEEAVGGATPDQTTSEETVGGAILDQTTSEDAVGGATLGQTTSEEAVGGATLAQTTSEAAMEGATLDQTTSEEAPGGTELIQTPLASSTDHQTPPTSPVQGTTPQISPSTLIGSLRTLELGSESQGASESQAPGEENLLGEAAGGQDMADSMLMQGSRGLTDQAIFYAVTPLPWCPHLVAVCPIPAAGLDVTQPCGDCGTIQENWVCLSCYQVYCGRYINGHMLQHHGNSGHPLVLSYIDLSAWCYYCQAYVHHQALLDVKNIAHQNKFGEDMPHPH
# [7] = molecular target: T2, Histone deacetylase 7 (Homo sapiens) (UniProt Q8WUI4); assay: Inhibition of HDAC7
# T2 sequence (whole entry): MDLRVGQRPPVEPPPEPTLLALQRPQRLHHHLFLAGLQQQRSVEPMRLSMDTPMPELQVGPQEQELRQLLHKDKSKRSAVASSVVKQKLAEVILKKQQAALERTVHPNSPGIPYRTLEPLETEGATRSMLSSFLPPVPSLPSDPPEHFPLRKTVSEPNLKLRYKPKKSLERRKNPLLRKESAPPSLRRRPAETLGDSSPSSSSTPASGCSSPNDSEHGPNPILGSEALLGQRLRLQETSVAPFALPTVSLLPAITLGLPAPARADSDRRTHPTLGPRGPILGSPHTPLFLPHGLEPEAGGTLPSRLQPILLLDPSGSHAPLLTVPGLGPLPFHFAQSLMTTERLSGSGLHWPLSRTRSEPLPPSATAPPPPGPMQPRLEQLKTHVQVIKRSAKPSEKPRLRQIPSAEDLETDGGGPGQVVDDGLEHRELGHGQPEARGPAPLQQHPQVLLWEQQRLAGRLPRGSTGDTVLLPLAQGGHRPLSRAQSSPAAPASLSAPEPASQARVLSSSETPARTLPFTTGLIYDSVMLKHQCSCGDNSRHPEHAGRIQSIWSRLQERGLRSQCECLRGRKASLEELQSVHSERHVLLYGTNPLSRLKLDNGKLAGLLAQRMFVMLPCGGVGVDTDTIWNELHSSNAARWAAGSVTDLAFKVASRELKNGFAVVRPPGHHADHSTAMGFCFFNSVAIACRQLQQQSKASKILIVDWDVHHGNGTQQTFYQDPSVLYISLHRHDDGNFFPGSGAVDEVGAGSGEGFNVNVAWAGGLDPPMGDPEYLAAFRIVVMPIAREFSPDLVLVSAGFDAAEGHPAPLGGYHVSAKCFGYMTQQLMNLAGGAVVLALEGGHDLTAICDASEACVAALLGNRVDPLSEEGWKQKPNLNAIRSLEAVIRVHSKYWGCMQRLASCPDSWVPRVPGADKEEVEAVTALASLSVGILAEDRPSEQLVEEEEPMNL
# [8] = molecular target: T3, Histone deacetylase 8 (Homo sapiens) (UniProt Q9BY41); assay: Inhibition of HDAC8
# T3 sequence (whole entry): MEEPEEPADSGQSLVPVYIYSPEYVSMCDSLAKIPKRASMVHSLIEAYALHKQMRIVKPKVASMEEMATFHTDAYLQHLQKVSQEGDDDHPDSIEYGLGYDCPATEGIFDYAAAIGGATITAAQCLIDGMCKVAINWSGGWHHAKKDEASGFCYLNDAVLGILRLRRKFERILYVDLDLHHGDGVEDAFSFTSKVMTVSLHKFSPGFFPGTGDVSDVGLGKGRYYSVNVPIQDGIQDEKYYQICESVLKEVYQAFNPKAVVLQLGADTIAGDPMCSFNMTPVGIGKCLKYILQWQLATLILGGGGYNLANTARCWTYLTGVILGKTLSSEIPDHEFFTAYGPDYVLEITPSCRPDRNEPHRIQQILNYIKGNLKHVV
# [9] = molecular target: T4, Histone deacetylase 11 (Homo sapiens) (UniProt Q96DB2); assay: Inhibition of HDAC11
# T4 sequence (whole entry): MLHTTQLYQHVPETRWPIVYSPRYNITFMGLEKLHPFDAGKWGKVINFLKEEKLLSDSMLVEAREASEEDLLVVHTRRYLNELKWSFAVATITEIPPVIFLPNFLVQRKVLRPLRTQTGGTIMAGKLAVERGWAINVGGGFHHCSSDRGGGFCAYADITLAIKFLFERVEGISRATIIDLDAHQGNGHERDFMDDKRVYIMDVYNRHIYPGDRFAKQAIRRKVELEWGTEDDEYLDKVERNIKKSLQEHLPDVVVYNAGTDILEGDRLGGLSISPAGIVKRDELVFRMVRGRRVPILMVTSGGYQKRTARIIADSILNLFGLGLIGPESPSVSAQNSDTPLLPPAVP
# [10] = Selectivity for HDAC1 over HDAC2
# [11] = Selectivity for HDAC1 over HDAC3
# [12] = Selectivity for HDAC1 over HDAC4
# [13] = Selectivity for HDAC1 over HDAC5
# [14] = Selectivity for HDAC1 over HDAC6
# [15] = Selectivity for HDAC1 over HDAC7
# [16] = Selectivity for HDAC1 over HDAC8
# [17] = Selectivity for HDAC1 over HDAC11
# [18] = Clearance in rat at 2 mg/kg, iv and 4 mg/kg, po; format: ADME, organism-based; conditions: in vivo
# [19] = Volume of distribution at steady state in rat at 2 mg/kg, iv and 4 mg/kg, po; format: ADME, organism-based; conditions: in vivo, read-out: Vdss
# [20] = Half life in rat at 2 mg/kg, iv and 4 mg/kg, po; format: ADME, organism-based; conditions: in vivo
# [21] = Bioavailability in rat at 4 mg/kg, po; format: ADME, organism-based; conditions: in vivo
# [22] = Clearance in dog at 0.5 mg/kg, iv and 1 mg/kg, po; format: ADME, organism-based, Canis lupus familiaris; conditions: in vivo
# [23] = Volume of distribution at steady state in dog at 0.5 mg/kg, iv and 1 mg/kg, po; format: ADME, organism-based, Canis lupus familiaris; conditions: in vivo, read-out: Vdss
# [24] = Half life in dog at 0.5 mg/kg, iv and 1 mg/kg, po; format: ADME, organism-based, Canis lupus familiaris; conditions: in vivo
# [25] = Bioavailability in dog at 1 mg/kg, po; format: ADME, organism-based, Canis lupus familiaris; conditions: in vivo
# [26] = Clearance in rhesus monkey at 0.5 mg/kg, iv and 1 mg/kg, po; format: ADME, organism-based, Macaca mulatta; conditions: in vivo
# [27] = Volume of distribution at steady state in rhesus monkey at 0.5 mg/kg, iv and 1 mg/kg, po; format: ADME, organism-based, Macaca mulatta; conditions: in vivo, read-out: Vdss
# [28] = Half life in rhesus monkey at 0.5 mg/kg, iv and 1 mg/kg, po; format: ADME, organism-based, Macaca mulatta; conditions: in vivo
# [29] = Bioavailability in rhesus monkey at 1 mg/kg, po; format: ADME, organism-based, Macaca mulatta; conditions: in vivo
# [30] = Drug level in HCT116 cells xenografted mouse plasma at 65 mg/kg, ip qd after 2 hrs on day 21; format: ADME, organism-based, HCT-116; parameters: dose 65 mg/kg, route intraperitoneal
# Procedure, shortened: (§1)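 Mice bearing HCT116 xenografts were dosed ip in a 21-day study at 50, 65 and 80 mg/kg alongside vehicle. Plasma drug levels were measured 2, 4 and 24 h post-dose.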
# [31] = Drug level in HCT116 cells xenografted mouse plasma at 65 mg/kg, ip qd after 4 hrs on day 21; format: ADME, organism-based, HCT-116; parameters: dose 65 mg/kg, route intraperitoneal; procedure, shortened: as §1
# [32] = Drug level in HCT116 cells xenografted mouse plasma at 65 mg/kg, ip qd after 24 hrs on day 21; format: ADME, organism-based, HCT-116; parameters: dose 65 mg/kg, route intraperitoneal; procedure, shortened: as §1
# [33] = Aqueous solubility at pH 7 by HPLC; format: physicochemical; conditions: buffer
# Procedure, shortened: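 A 200 µM sample in PBS-buffered water at pH 7 was agitated 24 h at room temperature and then filtered. A 100 µM reference was fully dissolved in MeOH:MeCN:DMSO (8:1:1). Both were run by the same high-throughput HPLC method, and the peak areas were compared to give the dissolved concentration. The assay caps at 200 µM.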
# [34] = Drug level in HCT116 cells xenografted mouse plasma at ip qd after 2 hrs on day 21
# [35] = Drug level in HCT116 cells xenografted mouse plasma at ip qd after 4 hrs on day 21
# [36] = Drug level in HCT116 cells xenografted mouse plasma at ip qd after 24 hrs on day 21
# [37] = molecular target: Voltage-gated inwardly rectifying potassium channel KCNH2 (Homo sapiens, UniProt Q12809); assay: Inhibition of human ERG
# Sequence of Voltage-gated inwardly rectifying potassium channel KCNH2 (Q12809 whole entry): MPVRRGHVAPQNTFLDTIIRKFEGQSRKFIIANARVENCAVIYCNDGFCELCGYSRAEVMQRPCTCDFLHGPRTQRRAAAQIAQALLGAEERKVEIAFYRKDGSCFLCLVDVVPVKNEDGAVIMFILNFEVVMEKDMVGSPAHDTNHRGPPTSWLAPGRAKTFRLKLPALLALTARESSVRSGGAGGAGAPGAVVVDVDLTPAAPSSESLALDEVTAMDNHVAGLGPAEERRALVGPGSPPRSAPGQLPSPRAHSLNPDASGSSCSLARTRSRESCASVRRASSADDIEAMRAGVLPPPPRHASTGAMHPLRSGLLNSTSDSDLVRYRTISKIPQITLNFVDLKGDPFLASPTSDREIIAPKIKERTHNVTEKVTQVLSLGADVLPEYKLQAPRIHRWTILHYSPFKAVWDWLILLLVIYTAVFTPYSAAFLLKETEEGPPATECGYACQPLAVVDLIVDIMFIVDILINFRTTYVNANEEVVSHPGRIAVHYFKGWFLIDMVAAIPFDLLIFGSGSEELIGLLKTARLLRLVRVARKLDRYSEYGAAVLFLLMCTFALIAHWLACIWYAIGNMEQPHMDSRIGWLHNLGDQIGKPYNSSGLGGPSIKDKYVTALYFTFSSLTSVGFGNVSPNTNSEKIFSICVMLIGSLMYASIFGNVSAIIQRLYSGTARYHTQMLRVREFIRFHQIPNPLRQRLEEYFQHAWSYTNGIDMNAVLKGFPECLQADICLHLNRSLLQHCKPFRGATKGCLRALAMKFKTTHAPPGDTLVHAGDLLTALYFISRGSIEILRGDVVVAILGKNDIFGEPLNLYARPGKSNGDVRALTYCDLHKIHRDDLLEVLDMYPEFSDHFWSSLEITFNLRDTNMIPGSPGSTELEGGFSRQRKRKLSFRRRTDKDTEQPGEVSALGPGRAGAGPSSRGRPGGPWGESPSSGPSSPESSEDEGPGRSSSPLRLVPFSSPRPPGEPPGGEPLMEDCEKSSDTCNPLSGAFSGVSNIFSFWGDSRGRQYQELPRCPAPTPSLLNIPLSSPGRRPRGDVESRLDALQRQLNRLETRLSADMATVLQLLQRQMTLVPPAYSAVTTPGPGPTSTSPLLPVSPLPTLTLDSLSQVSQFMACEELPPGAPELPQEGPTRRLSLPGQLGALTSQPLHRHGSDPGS
# Sequence of Histone deacetylase 4 (Homo sapiens) (P56524 whole entry): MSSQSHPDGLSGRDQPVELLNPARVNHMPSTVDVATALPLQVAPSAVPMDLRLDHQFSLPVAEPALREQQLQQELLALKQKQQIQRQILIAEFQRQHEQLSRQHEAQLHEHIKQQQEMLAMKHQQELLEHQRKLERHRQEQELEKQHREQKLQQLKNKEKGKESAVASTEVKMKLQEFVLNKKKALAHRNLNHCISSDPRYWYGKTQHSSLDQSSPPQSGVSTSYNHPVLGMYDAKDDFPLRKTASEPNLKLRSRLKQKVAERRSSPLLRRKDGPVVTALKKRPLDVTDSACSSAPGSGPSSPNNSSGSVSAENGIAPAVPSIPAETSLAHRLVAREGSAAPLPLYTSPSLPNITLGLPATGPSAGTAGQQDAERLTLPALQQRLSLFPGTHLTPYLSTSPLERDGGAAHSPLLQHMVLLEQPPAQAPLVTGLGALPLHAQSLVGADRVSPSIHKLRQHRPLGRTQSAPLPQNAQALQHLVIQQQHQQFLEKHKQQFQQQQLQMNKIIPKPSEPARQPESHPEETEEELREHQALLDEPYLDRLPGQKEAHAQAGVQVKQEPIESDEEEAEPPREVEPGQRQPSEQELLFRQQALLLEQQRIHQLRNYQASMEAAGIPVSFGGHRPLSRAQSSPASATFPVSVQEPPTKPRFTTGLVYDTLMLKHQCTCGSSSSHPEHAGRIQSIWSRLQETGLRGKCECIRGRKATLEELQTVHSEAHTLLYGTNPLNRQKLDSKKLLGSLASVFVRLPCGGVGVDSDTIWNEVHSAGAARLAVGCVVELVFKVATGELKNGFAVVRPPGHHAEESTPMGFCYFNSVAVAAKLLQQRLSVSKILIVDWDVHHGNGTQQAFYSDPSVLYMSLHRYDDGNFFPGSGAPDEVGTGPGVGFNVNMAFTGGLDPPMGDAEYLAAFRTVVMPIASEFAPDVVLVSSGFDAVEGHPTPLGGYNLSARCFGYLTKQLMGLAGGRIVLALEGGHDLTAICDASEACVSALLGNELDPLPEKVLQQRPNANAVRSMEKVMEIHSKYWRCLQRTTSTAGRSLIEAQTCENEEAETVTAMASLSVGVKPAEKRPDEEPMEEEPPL
# Sequence of Histone deacetylase 3 (Homo sapiens) (O15379 whole entry): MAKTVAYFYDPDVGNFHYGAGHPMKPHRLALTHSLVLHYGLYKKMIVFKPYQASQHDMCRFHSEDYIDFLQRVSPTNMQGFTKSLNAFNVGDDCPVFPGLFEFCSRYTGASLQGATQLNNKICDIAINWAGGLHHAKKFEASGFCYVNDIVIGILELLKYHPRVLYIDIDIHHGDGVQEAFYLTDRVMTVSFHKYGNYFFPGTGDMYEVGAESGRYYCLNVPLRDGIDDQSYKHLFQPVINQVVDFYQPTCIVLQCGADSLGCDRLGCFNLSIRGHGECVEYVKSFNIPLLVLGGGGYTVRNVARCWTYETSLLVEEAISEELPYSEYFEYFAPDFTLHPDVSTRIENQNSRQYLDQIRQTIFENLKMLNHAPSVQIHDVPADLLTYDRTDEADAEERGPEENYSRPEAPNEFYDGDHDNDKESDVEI
# Sequence of Histone deacetylase 5 (Homo sapiens) (Q9UQL6 whole entry): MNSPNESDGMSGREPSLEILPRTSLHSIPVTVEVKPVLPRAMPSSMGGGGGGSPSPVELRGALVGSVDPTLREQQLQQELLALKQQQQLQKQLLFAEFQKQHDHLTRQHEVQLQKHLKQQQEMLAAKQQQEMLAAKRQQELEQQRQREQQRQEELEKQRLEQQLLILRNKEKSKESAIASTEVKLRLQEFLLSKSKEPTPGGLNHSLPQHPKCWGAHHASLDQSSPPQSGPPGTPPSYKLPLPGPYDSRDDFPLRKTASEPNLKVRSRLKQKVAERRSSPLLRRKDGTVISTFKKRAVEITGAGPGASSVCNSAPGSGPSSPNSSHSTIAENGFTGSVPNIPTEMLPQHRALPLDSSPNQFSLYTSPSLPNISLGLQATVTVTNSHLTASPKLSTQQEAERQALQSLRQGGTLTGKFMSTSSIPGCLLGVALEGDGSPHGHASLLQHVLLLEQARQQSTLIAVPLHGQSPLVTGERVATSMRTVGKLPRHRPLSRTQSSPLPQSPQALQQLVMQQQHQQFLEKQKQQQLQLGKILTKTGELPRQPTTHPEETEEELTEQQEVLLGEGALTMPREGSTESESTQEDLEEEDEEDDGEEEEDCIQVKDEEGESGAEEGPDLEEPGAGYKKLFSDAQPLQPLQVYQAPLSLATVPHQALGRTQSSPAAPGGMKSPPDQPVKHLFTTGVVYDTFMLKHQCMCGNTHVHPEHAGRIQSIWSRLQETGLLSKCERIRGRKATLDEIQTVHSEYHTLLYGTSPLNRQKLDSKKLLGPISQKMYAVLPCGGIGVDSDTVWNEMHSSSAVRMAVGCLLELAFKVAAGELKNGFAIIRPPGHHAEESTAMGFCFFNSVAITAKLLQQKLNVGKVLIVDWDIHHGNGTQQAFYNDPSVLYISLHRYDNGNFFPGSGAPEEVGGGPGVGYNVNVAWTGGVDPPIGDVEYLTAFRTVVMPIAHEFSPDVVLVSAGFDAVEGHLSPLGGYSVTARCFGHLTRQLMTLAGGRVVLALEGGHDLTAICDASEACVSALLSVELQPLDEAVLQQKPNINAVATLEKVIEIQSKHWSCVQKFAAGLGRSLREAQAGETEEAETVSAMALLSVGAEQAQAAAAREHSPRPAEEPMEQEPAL
structure (smiles),measurement,setting,value
CNC(=O)C(NS(C)(=O)=O)c1ccc(C(=O)Nc2cc(-c3cccs3)ccc2N)cc1 (stereo unspecified),Activity,[1],780 nM
CNC(=O)C(NC(=O)OC)c1ccc(C(=O)Nc2cc(-c3cccs3)ccc2N)cc1 (stereo unspecified),Activity,[1],410 nM
CNC(=O)[C@H](N)c1ccc(C(=O)Nc2cc(-c3cccs3)ccc2N)cc1,Activity,[1],420 nM
CNC(=O)C(N)c1ccc(C(=O)Nc2cc(-c3cccs3)ccc2N)cc1 (stereo unspecified),logD,[2],1.57
same,Activity,[1],450 nM
same,Activity,[3],3.4 µM
same,Activity,[4],> 50 µM
same,Activity,[5],> 50 µM
same,Activity,[6],> 50 µM
same,Activity,[7],> 50 µM
same,Activity,[8],35 µM
same,Activity,[9],3.6 µM
same,Selectivity ratio,[10],13
same,Selectivity ratio,[11],340
same,Selectivity ratio,[12],> 5000
same,Selectivity ratio,[13],> 5000
same,Selectivity ratio,[14],> 5000
same,Selectivity ratio,[15],> 5000
same,Selectivity ratio,[16],3500
same,Selectivity ratio,[17],360
same,clearance,[18],38 mL/min/kg
same,Vd,[19],7.6 L/kg
same,half-life,[20],5.9 h
same,bioavailability,[21],27%
same,clearance,[22],11 mL/min/kg
same,Vd,[23],3.2 L/kg
same,half-life,[24],5.4 h
same,bioavailability,[25],17%
same,clearance,[26],16 mL/min/kg
same,Vd,[27],1.6 L/kg
same,half-life,[28],1.6 h
same,bioavailability,[29],5%
same,concentration at 2 h,[30],28.6 µM
same,concentration at 4 h,[31],10 µM
same,concentration at 24 h,[32],0.02 µM
same,solubility,[33],185 µM
same,concentration at 2 h,[34],17.9 µM
same,concentration at 4 h,[35],4.1 µM
same,concentration at 24 h,[36],0.01 µM
Nc1ccc(-c2cccs2)cc1NC(=O)c1ccc(C(N)C(=O)O)cc1 (stereo unspecified),Activity,[1],>20000 nM
NC(=O)C(N)c1ccc(C(=O)Nc2cc(-c3cccs3)ccc2N)cc1 (stereo unspecified),logD,[2],1.49
same,Activity,[1],350 nM
same,solubility,[33],185 µM
NC(=O)[C@H](N)Cc1ccc(C(=O)Nc2cc(-c3cccs3)ccc2N)cc1,Activity,[1],390 nM
Nc1ccc(-c2cccs2)cc1NC(=O)c1ccccc1,logD,[2],2.7
same,Activity,[1],720 nM
CNC(=O)NC(C(=O)NC)c1ccc(C(=O)Nc2cc(-c3cccs3)ccc2N)cc1 (stereo unspecified),Activity,[1],960 nM
CNC(=O)[C@@H](N)c1ccc(C(=O)Nc2cc(-c3cccs3)ccc2N)cc1,Activity,[1],480 nM
NC(=O)[C@@H](N)c1ccc(C(=O)Nc2cc(-c3cccs3)ccc2N)cc1,Activity,[1],510 nM
NC(=O)[C@@H](N)Cc1ccc(C(=O)Nc2cc(-c3cccs3)ccc2N)cc1,Activity,[1],260 nM
CNC(=O)C(NC(C)=O)c1ccc(C(=O)Nc2cc(-c3cccs3)ccc2N)cc1 (stereo unspecified),Activity,[1],620 nM
CCOC(=O)C(N)c1ccc(C(=O)Nc2cc(-c3cccs3)ccc2N)cc1 (stereo unspecified),Activity,[1],1100 nM
same,pIC50,[37],5.24
Nc1ccc(-c2ccccc2)cc1NC(=O)c1ccccc1,Activity,[1],1700 nM
NC(=O)[C@H](N)c1ccc(C(=O)Nc2cc(-c3cccs3)ccc2N)cc1,Activity,[1],350 nM
CN(C)C(=O)C(N)c1ccc(C(=O)Nc2cc(-c3cccs3)ccc2N)cc1 (stereo unspecified),Activity,[1],420 nM
